Calls of active or inactive are those of the source. No cut-off for these calls is given here.
Experiments:
[1] = target: T1, Inhibitor of nuclear factor kappa-B kinase subunit beta (Homo sapiens, UniProt O14920); experiment: Allosteric inhibition of IKKbeta (unknown origin) using 5FAM-GRHDSGLDSMK-NH2 as substrate pretreated for 10 mins followed measured after 2 hrs by TR-FRET assay
T1 sequence (O14920 whole entry): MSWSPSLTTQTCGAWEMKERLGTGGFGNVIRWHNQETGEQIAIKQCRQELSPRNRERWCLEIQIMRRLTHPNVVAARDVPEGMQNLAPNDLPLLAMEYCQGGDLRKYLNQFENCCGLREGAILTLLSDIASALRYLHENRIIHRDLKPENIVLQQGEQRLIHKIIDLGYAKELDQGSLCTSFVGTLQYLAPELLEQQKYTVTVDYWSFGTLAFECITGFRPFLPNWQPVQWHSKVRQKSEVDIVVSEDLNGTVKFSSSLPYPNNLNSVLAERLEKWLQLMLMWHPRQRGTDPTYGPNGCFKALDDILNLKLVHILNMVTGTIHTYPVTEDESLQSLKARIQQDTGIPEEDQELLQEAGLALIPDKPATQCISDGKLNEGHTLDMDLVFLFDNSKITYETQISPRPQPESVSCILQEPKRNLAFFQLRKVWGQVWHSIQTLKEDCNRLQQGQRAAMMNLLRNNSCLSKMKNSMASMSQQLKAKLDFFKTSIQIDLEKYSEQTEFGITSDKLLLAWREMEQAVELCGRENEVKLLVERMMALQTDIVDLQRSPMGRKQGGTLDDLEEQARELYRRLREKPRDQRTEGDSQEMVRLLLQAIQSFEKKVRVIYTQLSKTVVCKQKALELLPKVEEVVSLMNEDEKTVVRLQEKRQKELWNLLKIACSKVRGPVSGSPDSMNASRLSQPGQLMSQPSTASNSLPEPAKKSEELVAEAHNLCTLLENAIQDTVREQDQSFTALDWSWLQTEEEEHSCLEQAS
Outline: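 Enzyme: 0.5 µg/mL IKK2, in 10 mM Tris-HCl pH 7.2, 10 mM MgCl2, 0.05% NaN3, 1 mM DTT, 0.01% Tween-20. Compound at 10 µM pre-incubated 10 min, then 1 µM 5-FAM IκBα peptide and 3 µM ATP added. Reaction 2 h at room temperature. IMAP binding reagent/terbium detection mix added 15 h before reading. TR-FRET read with 340 nm excitation, emission 495/520 nm. Percent inhibition or IC50 derived.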

RAW264.7 [2] = experiment: Cytotoxicity against mouse RAW264.7 cells assessed as reduction in cell viability incubated for 24 hrs in presence of LPS by MTT assay; assay type: cell-based; conditions: RAW264.7, 24 h
Outline: (§1)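 MTT viability in RAW 264.7 cells seeded at 1×10^5 cells/mL and incubated overnight. Compounds added with or without LPS (1 µg/mL) for 24 h. MTT for 4 h at 37 °C, formazan dissolved in DMSO, absorbance read at 540 nm. IC80 is the concentration reducing viability to 80% with LPS.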

RAW264.7 [3] = experiment: Antiinflammatory activity against mouse RAW264.7 cells assessed as reduction in LPS-induced TNF-alpha level incubated for 1 hr followed by LPS stimulation and measured after 24 hrs by ELISA; assay type: functional, cell-based
Outline: (§2)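 RAW 264.7 cells (DMEM, 10% FBS, 37 °C, 5% CO2) plated at 2×10^5 cells/mL and left overnight. Compounds (0.1, 1, 10 µM) or NS-398 given for 1 h, then LPS 10 ng/mL for 24 h. Culture medium assayed by ELISA: competitive colorimetric for PGE2/TNF-α, mouse DuoSet for TNF-α/IL-6. IC50 is the concentration lowering the mediator to 50%.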

RAW264.7 [4] = experiment: Antiinflammatory activity against mouse RAW264.7 cells assessed as reduction in LPS-induced NO level incubated for 1 hr followed by LPS stimulation and measured after 24 hrs by Griess reagent based assay; assay type: functional, cell-based
Outline: (§3)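 RAW 264.7 cells in 24-well plates received compounds (0.1, 1, 10 µM) or L-NIL 40 µM positive control, then LPS 1 µg/mL for 24 h. Nitrite in the medium measured by Griess reaction as an NO surrogate. Values referenced to levels before and after LPS stimulation.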

RAW264.7 [5] = experiment: Antiinflammatory activity against mouse RAW264.7 cells assessed as reduction in LPS-induced PGE2 level incubated for 1 hr followed by LPS stimulation and measured after 24 hrs by ELISA; assay type: functional, cell-based; outline: as §2
RAW264.7 [6] = experiment: Antiinflammatory activity against mouse RAW264.7 cells assessed as reduction in LPS-induced IL-6 level incubated for 1 hr followed by LPS stimulation and measured after 24 hrs by ELISA; assay type: functional, cell-based; outline: as §2
RAW264.7 [7] = experiment: Antiinflammatory activity against mouse RAW264.7 cells assessed as reduction in LPS-induced TNF-alpha level at 10 uM incubated for 1 hr followed by LPS stimulation and measured after 24 hrs by ELISA relative to control; assay type: functional; conditions: time 25 hrs; outline: as §2
RAW264.7 [8] = experiment: Antiinflammatory activity against mouse RAW264.7 cells assessed as reduction in LPS-induced PGE2 production at 10 uM incubated for 1 hr followed by LPS stimulation and measured after 24 hrs by ELISA (reference value: 33.64 ng/ml); assay type: functional; outline: as §2
RAW264.7 [9] = experiment: Antiinflammatory activity against mouse RAW264.7 cells assessed as reduction in LPS-induced PGE2 production at 0.1 to 1 uM incubated for 1 hr followed by LPS stimulation and measured after 24 hrs by ELISA; assay type: functional, cell-based; conditions: dose 0.1-1 µM, time 25.0 hrs; outline: as §2
[10] = Effect on NO production in non-stimulated mouse RAW264.7 cells at 10 uM after 24 hrs by Griess reagent based assay; conditions: raw264.7, 24 h
RAW264.7 [11] = experiment: Cytotoxicity against mouse RAW264.7 cells assessed as reduction in cell viability at 6 uM incubated for 24 hrs by MTT assay; assay type: cell-based; conditions: raw264.7, 24 h; outline: as §1
[12] = Cytotoxicity against non-stimulated mouse RAW264.7 cells upto 10 uM after 24 hrs by MTT assay; conditions: raw264.7, 24 h
RAW264.7 [13] = experiment: Antiinflammatory activity against mouse RAW264.7 cells assessed as reduction in LPS-induced PGE2 production at […] incubated for 1 hr followed by LPS stimulation and measured after 24 hrs by ELISA (reference value: 33.64 ng/ml); assay type: functional; conditions: time 25 hrs
RAW264.7 [14] = experiment: Antiinflammatory activity against mouse RAW264.7 cells assessed as reduction in LPS-induced TNF-alpha level at 0.1 to 1 uM incubated for 1 hr followed by LPS stimulation and measured after 24 hrs by ELISA; assay type: functional, cell-based; conditions: dose 0.1-1 µM, time 25.0 hrs; outline: as §2
RAW264.7 [15] = experiment: Antiinflammatory activity against mouse RAW264.7 cells assessed as reduction in LPS-induced NO level at 40 uM incubated for 1 hr followed by LPS stimulation and measured after 24 hrs by Griess reagent based assay; assay type: functional, cell-based; outline: as §3

Cc1ccc(Oc2ccc(/C=C3\SC(=O)N(c4ccc(OCCCCCN5CCN(C)CC5)cc4)C3=O)cc2)cc1
IC50 [1]: 870 nM

CN1CCN(CCCCCOc2cccc(N3C(=O)S/C(=C\c4ccc(Oc5ccc(N)cc5)cc4)C3=O)c2)CC1
IC50 [1]: 8070 nM

CN1CCN(CCCCCOc2cccc(N3C(=O)S/C(=C\c4ccc(Oc5ccc(Cl)cc5)cc4)C3=O)c2)CC1
IC50 [1]: 2610 nM | IC80 (RAW264.7 [2]): > 10000 nM | IC50 (RAW264.7 [3]): > 10000 nM | IC50 (RAW264.7 [4]): > 10000 nM | IC50 (RAW264.7 [5]): 8520 nM | IC50 (RAW264.7 [6]): > 10000 nM | inhibition at 10 µM (RAW264.7 [7]): 44% | Activity (RAW264.7 [8]; time 25 hrs): 13.87 ng/mL | Activity (RAW264.7 [9]): inactive | Activity [10]: Non-Toxic | Activity (RAW264.7 [11]): Non-Toxic | Activity [12]: Non-Toxic

Cc1ccc(Oc2ccc(/C=C3\SC(=O)N(c4cccc(OCCCCCN5CCN(C)CC5)c4)C3=O)cc2)cc1
IC50 [1]: 2730 nM

CN1CCN(CCCCCOc2cccc(N3C(=O)S/C(=C\c4ccc(Oc5ccc(C#N)cc5)cc4)C3=O)c2)CC1
IC50 [1]: 840 nM

CS(=O)(=O)Nc1ccc([N+](=O)[O-])cc1OC1CCCCC1 [NS-398]
Activity (RAW264.7 [13]): 12.02 ng/mL

CN1CCN(CCCCCOc2cccc(N3C(=O)S/C(=C\c4ccc(Oc5ccc(Br)cc5)cc4)C3=O)c2)CC1
IC50 [1]: 2670 nM

COc1ccc(Oc2ccc(/C=C3\SC(=O)N(c4cccc(OCCCCCN5CCN(C)CC5)c4)C3=O)cc2)cc1
IC50 [1]: 2430 nM

CN1CCN(CCCCCOc2ccc(N3C(=O)S/C(=C\c4ccc(Oc5ccc(F)cc5)cc4)C3=O)cc2)CC1
IC50 [1]: 600 nM

CN1CCN(CCCCCOc2cccc(N3C(=O)S/C(=C\c4ccc(Oc5ccc(F)cc5)cc4)C3=O)c2)CC1
IC50 [1]: 6060 nM | IC80 (RAW264.7 [2]): 4430 nM | IC50 (RAW264.7 [3]): 7870 nM | IC50 (RAW264.7 [4]): > 10000 nM | IC50 (RAW264.7 [5]): > 10000 nM | IC50 (RAW264.7 [6]): > 10000 nM | inhibition at 10 µM (RAW264.7 [7]): 71% | inhibition (RAW264.7 [14]): inactive | Activity (RAW264.7 [8]; time 25.0 hrs): inactive | Activity (RAW264.7 [9]): inactive | Activity [10]: Non-Toxic | Activity (RAW264.7 [11]): Non-Toxic | Activity [12]: Non-Toxic

COc1ccc(Oc2ccc(/C=C3\SC(=O)N(c4ccc(OCCCCCN5CCN(C)CC5)cc4)C3=O)cc2)cc1
IC50 [1]: 700 nM

CN1CCN(CCCCCOc2ccc(N3C(=O)S/C(=C\c4ccc(Oc5ccc(Br)cc5)cc4)C3=O)cc2)CC1
IC50 [1]: 430 nM

CN1CCN(CCCOc2ccc(N3C(=O)S/C(=C\c4ccc(Oc5ccc(F)cc5)cc4)C3=O)cc2)CC1
IC50 [1]: 670 nM

CC(=N)NCCCC[C@H](N)C(=O)O
Activity (RAW264.7 [15]): Active

CN1CCN(CCCCCOc2ccc(N3C(=O)S/C(=C\c4ccc(Oc5ccc(N)cc5)cc4)C3=O)cc2)CC1
IC50 [1]: 2610 nM

CC(=O)Nc1ccc(Oc2ccc(/C=C3\SC(=O)N(c4ccc(OCCCCCN5CCN(C)CC5)cc4)C3=O)cc2)cc1
IC50 [1]: 1710 nM

CN1CCN(CCCCCOc2ccc(N3C(=O)S/C(=C\c4ccc(Oc5ccc(Cl)cc5)cc4)C3=O)cc2)CC1
IC50 [1]: 700 nM
